Source: PubChem (The Scripps Research Institute Molecular Screening Center)
Most compounds without a hit are left out; they make up all but 3.9% or so of the library.
M1 PAM = potentiates human M1 receptor response to acetylcholine | P11229 | CHO-K1 hM1, Fluo-8 calcium fluorescence, ACh EC20; 0% = ACh EC20, 100% = maximal ACh | activation, % at 3 µM | 360,000 compounds, 0.088% hits | AID 588819; in the data active = activation above about 19%, passing the limit was not always enough
TAAR1 antagonist = human TAAR1 antagonism; Q96RJ0; CHO RD-HGA16 TAAR1, Fluo-8 calcium fluorescence, antagonist; inhibition, % at 3 µM; 360,000 compounds, 1.5% hits; AID 624466;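 active = inhibition above a per-plate cutoff, the mean inhibition of test compounds on that plate plus 3 SD, cut at about 49% in these data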;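 note: 0% = DMSO plus EC80 beta-PEA response and 100% = DMSO alone without agonist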
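System: RD-HGA16 CHO cells with stable hTAAR1 and Gα16 | Probe or stimulus: EC80 β-phenethylamine stimulus | Dosing: 3 µM, single point | Times: Dye loading 75 min at 37 °C, then 30 min room temperature | Measured by: Fluo-8 calcium-sensitive fluorescence | Read-out basis: % inhibition of agonist calcium response | Replicates: n of 1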
HTR2A ag = agonists of mouse serotonin 5-HT2A receptor (HTR2A); CHO-K1 mHTR2A beta-arrestin complementation, luminescence; percent of 30 µM serotonin response; activation, % at 7.6 µM; 360,000 compounds, 0.66% hits; AID 624169;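 active = activation above a run cutoff, the mean activation of all tested compounds plus 3 SD, cut at about 14% in these data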;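 note: 0% = plate median of compound wells and 100% = 30 µM serotonin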
Target sequence (P35363 whole entry, looked up): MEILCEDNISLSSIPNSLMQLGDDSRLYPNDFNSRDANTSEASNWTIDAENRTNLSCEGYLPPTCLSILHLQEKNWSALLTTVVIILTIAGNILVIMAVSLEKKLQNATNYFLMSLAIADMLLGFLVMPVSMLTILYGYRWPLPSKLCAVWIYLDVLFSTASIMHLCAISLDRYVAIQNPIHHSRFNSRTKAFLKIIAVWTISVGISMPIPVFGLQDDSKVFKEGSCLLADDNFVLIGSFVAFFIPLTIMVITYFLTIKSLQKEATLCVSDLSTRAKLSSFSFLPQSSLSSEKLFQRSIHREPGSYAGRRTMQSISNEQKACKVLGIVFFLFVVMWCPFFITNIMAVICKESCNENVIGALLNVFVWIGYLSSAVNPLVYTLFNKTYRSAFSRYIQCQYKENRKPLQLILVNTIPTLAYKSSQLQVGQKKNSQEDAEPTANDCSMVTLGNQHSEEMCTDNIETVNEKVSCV
CHRM1 antagonist = antagonists of human M1 muscarinic receptor; P11229; CHO-K1 hM1, Fluo-8 calcium fluorescence, ACh EC80 antagonist; inhibition, % at 3 µM; 360,000 compounds, 1.3% hits;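 active = percent inhibition above its own plate's cutoff, namely the mean of that plate's compound wells plus 3 SD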;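 note: peak over basal fluorescence ratio during 140 s after agonist addition; 0% = ACh EC80 plus DMSO and 100% = DMSO alone without agonist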
TAAR1 ag = agonists of human TAAR1 | Q96RJ0 | CHO RD-HGA16 TAAR1, Fluo-8 calcium fluorescence; vehicle wells 0%, saturating PEA agonist 100% | activation, % at 3 µM | 360,000 compounds, 0.99% hits;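 active = activation above the mean activation of all test compounds in the run plus 3 SD, cut at about 38% in these data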
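Assay system: CHO-derived RD-HGA16 cells with stable Gα16 and human TAAR1; timing: 17-24 h seeding, 75 min 37 °C dye, 30 min RT; read-out: % activation from peak over basal fluorescence ratio, DMSO-to-PEA scaled; measured by: kinetic Fluo-8 calcium fluorescence; benchmarks: low control DMSO, high control PEA (EC100); doses: 3 µM single concentration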
CHRM1 agonist = activates human CHRM1 receptor; CHO-K1 hM1, Fluo-8 calcium fluorescence, agonist mode; 0% DMSO, 100% acetylcholine EC100; activation, % at 3 µM; 360,000 compounds, 0.33% hits; AID 588814;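 active = activation above the run's mean compound activation plus 3 SD, cut at about 16% in these data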;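 note: peak over basal fluorescence ratio within a 140 s kinetic read after compound addition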
Active calls of the source: *; · = no result given.

SMILES	M1 PAM	TAAR1 antagonist	HTR2A ag	CHRM1 antagonist	TAAR1 ag	CHRM1 agonist
C[C@H]1CN([C@@H](C)CO)C(=O)c2cccc(NC(=O)Nc3ccc(C(F)(F)F)cc3)c2O[C@@H]1CN(C)Cc1ccc(Cl)c(Cl)c1	-2.3	51.3*	-3.9	9.7	15.2	-0.3
CCOC(=O)Cc1nnc(NC(=O)COc2ccc(C)cc2)s1	5.6	-4.3	-2.8	-8.4	38.3*	8.5
CCCNC(=O)C1(C)CCCN(Cc2ccc(Oc3ccccc3)cc2)C1 (stereo unspecified)	-24.9	-38.6	-4.7	39.7*	7.1	-8.0
O=c1[nH]c(=S)[nH]c2c1CN(Cc1ccc(F)cc1)CC2	10.8	-8.1	8.1	-12.9	2.1	-0.8
CC1CCN(c2c(NCC3CCC(C(=O)N4CCCCC4)CC3)c(=O)c2=O)CC1 (stereo unspecified)	-8.3	-2.3	6.7	20.7	0.6	-2.1
C/C(=N/OC(=O)c1c(-c2ccccc2Cl)noc1C)c1cnccn1	-19.7	-11.1	9.4	74.4*	0.2	-2.9
CN(C)CC/C=C1/c2cc(F)ccc2CSc2ccc(F)cc21	-20.7	-1.2	-7.2	99.8*	4.4	-8.1
O=C(CCCCCn1c(=S)[nH]c2ccc(N3CCOCC3)cc2c1=O)NC1CCN(Cc2ccccc2)CC1	-25.9	-3.4	-9.1	50.1*	-1.7	-8.8
CCN(CC(=O)Nc1ccc(NC(C)=O)cc1)C(=O)c1ccc2ccccc2c1	10.0	-29.6	3.9	-22.4	5.4	-1.1
COc1ccc(S(=O)(=O)N2CCC(C(=O)NCCN3CCOCC3)CC2)cc1	7.0	-21.6	2.0	-16.3	2.2	-2.2
COc1ccc(CCN2CC(C(=O)N3CCN(C(C)=O)CC3)CCC2=O)cc1 (stereo unspecified)	7.4	-13.2	-4.6	-5.5	1.5	-1.3
O=S(=O)(c1cccs1)N1CCN(CC(O)COC2CCCc3ccccc32)CC1 (stereo unspecified)	3.2	9.0	-2.2	-5.8	10.8	-4.4
CC1(c2ccccc2)NC(=O)N(CC(=O)Nc2ccc3c(c2)CCC3)C1=O (stereo unspecified)	14.1	17.3	0.7	-14.9	11.1	3.1
Nc1sc2c(c1C(=O)NC1CCS(=O)(=O)C1)CCCC2 (stereo unspecified)	2.9	0.8	22.4*	-3.3	-0.3	-2.4
COc1cccc(C(=O)COC(=O)CCC(=O)c2ccccc2)c1	10.6	-27.2	-3.4	-8.9	0.0	-1.6
Cc1cc(S(=O)(=O)NC2CCN(Cc3ccccc3)CC2)c(C)cc1Cl	-24.2	-15.8	1.1	52.5*	2.4	-4.1
C[C@H](CO)N1C[C@H](C)[C@H](CN(C)C(=O)Nc2ccc(F)cc2)Oc2c(NC(=O)c3ccc(-c4nccs4)cc3)cccc2C1=O	-3.1	54.0*	9.1	14.2	21.4	-5.1
C/C(=N/OC(=O)c1c(-c2c(Cl)cccc2Cl)noc1C)c1cnccn1	-27.6	-3.1	2.0	76.5*	1.8	-8.1
COc1ccc(C2=NS(=O)(=O)N(C)C(C(=O)Nc3ccc(C(C)=O)cc3)=C2)cc1OC	-14.4	53.1*	-3.8	20.8	11.9	3.7
CCOC(=O)CCCCCCCCC(=O)Nc1ccc(-n2[nH]c(=O)cc2C)cc1	-2.2	2.1	4.2	-9.1	44.4*	20.5*
COc1ccccc1N1CCN(S(=O)(=O)c2ccc(F)cc2)CC1	2.8	3.0	3.2	-5.7	38.1*	0.4
O=C(CSc1nc2ccccc2s1)NCc1cc([N+](=O)[O-])ccc1O	3.1	-9.9	-5.5	-1.1	6.8	-4.3
COc1ccccc1/C=N/NC(=O)c1ccc(NC(=O)c2ccccc2Br)cc1	-7.6	50.7*	-1.0	9.2	11.4	-6.6
COc1ccc(CN2CCCC(C(=O)c3cccc(OC(C)C)c3)C2)cc1Cn1cccn1 (stereo unspecified)	-24.1	-18.2	-6.0	36.5*	-2.0	-4.8
O=C(Nc1cccc(S(=O)(=O)NCc2ccco2)c1)c1cc(-c2ccc(F)cc2)nc2ccccc12	-5.6	57.1*	-1.9	8.4	11.1	-4.2
SMILES	M1 PAM	TAAR1 antagonist	HTR2A ag	CHRM1 antagonist	TAAR1 ag	CHRM1 agonist
Cc1ccc(C(=O)NCC(=O)OCc2nc3ccsc3c(=O)[nH]2)cc1C	12.6	-15.0	5.9	-11.0	3.2	-1.2
Cc1cc(NC(=O)Nc2ccccc2F)ccc1Br	-10.1	66.3*	1.4	11.5	13.8	-3.1
CSCCC(NC(=O)COc1ccccc1)C(=O)N1CCOCC1 (stereo unspecified)	11.1	-12.5	1.1	-11.8	13.1	-3.1
COc1cccc(CNC(=O)Cc2csc(NC(=O)Nc3ccccc3OC)n2)c1	-4.4	49.6*	2.8	8.0	11.4	-1.4
CC(C)(C)NCCC(O)c1cc(C(F)(F)F)nc2c(C(F)(F)F)cccc12 (stereo unspecified)	-0.2	15.5	5.1	-1.9	37.7*	4.4
COc1cccc(-c2cnc3c(NC=O)cc(-c4ccc(N(C)C)cc4)cn23)c1	-1.0	-13.9	1.9	15.3	2.5	3.2
CC(=O)c1ccc(N=c2scc(C)n2C(C)C)cc1	2.7	-12.6	-2.6	-3.8	6.8	-7.7
COc1ccc(CCn2c(C)cc(C(=O)COC(=O)c3ccc(NC(=O)CC#N)cc3)c2C)cc1	-4.1	·	4.5	16.3	·	-2.0
CCOC(=O)C1(C)CCCCCN1C(=O)c1ccc(SC(F)(F)F)cc1 (stereo unspecified)	12.9	-20.1	-0.4	-16.1	4.6	-1.9
O=C(Nc1cccc(Cl)c1)Nc1ccnc(-c2cccnc2)n1	-12.5	55.4*	-3.6	17.1	20.1	-2.2
Cc1c(Cl)cccc1NC(=S)N(CCCN1CCOCC1)Cc1ccco1	-25.4	2.2	-4.4	48.3*	2.9	-6.1
c1ccc(CNc2nc(NCc3cccs3)nc3ccsc23)cc1	-21.2	81.2*	-3.4	25.3	51.9*	14.4
CCN(CC(=O)NCc1ccc(Cl)cc1)C(=O)CCOc1ccc(C)cc1	3.1	-37.7	-1.9	-12.6	4.0	-4.7
COc1ccc(CCNC(=O)CCC(=O)n2ncc3ccc(Cl)cc32)cc1OC	-5.7	-4.0	4.3	6.7	0.2	-3.4
CCOC(=O)c1cncc(C#CCO)c1	4.4	-13.6	-2.2	4.6	1.1	-1.5
COc1ccc(C(=O)CC(=O)C(=O)Nc2cc(C)ccc2C)cc1	5.3	5.9	0.2	-17.7	4.5	-7.0
COc1cccc(N2CCN(CC(=O)Nc3ccccc3C(=O)NCCc3ccccc3)CC2)c1	-12.0	52.6*	-6.7	22.3	30.4	-3.6
O=C(Nc1nccs1)c1c(O)c2c([nH]c1=O)CCCC2	-0.4	-7.8	-2.4	2.8	6.3	-0.5
